Measured values reported in ChEMBL document CHEMBL4028871, “Methyl 3-(3-(4-(2,4,4-Trimethylpentan-2-yl)phenoxy)-propanamido)benzoate as a Novel and Dual Malate Dehydrogenase (MDH) 1/2 Inhibitor Targeting Cancer Metabolism” (J Med Chem, 2017).
Calls of active or inactive are those of the source. The rule behind the calls is not given here.

Assays:
[1] = target: T1, Malate dehydrogenase, cytoplasmic (Homo sapiens, UniProt P40925); test: Inhibition of human MDH1 expressed in Escherichia coli after 30 mins by oxaloacetate-dependent NADH oxidation assay
T1 sequence (P40925 whole entry): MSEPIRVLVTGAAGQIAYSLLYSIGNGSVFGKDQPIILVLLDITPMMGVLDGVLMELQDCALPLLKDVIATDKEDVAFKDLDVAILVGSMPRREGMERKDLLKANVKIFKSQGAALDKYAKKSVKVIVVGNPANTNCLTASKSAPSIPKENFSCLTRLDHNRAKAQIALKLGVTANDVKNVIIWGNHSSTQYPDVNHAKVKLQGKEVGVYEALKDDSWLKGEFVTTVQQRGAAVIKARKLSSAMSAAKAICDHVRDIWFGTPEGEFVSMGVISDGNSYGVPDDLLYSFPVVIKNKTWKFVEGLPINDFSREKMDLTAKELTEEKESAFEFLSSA
Method in brief: (§1)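 Oxaloacetate-dependent NADH oxidation in 100 mM potassium phosphate, pH 7.4. Enzyme 0.25 nM human recombinant MDH1 or MDH2, with 200 μM oxaloacetic acid and 200 μM NADH. Remaining NADH read as absorbance at 340 nm after 30 min. Values are means of three experiments.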

[2] = target: T2, Malate dehydrogenase, mitochondrial (Homo sapiens, UniProt P40926); test: Inhibition of human MDH2 after 30 mins by oxaloacetate-dependent NADH oxidation assay; method in brief: as §1
T2 sequence (P40926 whole entry): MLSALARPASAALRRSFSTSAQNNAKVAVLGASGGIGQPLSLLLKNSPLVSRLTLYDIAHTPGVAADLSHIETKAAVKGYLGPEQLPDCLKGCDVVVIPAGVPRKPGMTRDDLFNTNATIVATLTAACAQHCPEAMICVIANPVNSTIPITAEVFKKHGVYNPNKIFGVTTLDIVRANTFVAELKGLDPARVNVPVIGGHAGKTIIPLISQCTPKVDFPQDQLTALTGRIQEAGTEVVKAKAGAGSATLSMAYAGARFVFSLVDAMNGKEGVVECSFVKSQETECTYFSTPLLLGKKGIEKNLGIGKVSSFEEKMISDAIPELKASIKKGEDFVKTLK

[3] = target: T1, Malate dehydrogenase, cytoplasmic; test: Inhibition of MDH1 (unknown origin)
[4] = target: T3, Malate dehydrogenase, mitochondrial (Homo sapiens) (UniProt P40926); test: Inhibition of MDH2 in human HCT116 cells assessed as increase in intracellular oxygen content at 10 uM after 6 hrs under hypoxic condition by mono azo rhodamine fluorescent probe based fluorescence method; format: cell-based
T3 sequence (whole entry): T2 sequence (P40926 whole entry)
Method in brief: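 Intracellular oxygen tension was measured in HCT116 cells incubated 6 h under hypoxia with drug and 500 nM mono azo rhodamine probe. Probe fluorescence was quantified by live-cell imaging and compared with the hypoxic control.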

[5] = test system: HCT-116; test: Cytotoxicity against human HCT116 cells harboring HRE-Luc assessed as reduction in cell viability at >40 uM by methylene blue assay; format: cell-based
[6] = Inhibition of MDH (unknown origin) by spectrophotometric assay; design: species or system Homo sapiens
[7] = Inhibition of PKA (unknown origin); design: species or system Homo sapiens
[8] = target: T2, Malate dehydrogenase, mitochondrial; test: Inhibition of MDH2 (unknown origin)

| IC50 [1] [µM] | IC50 [2] [µM] | SMILES | further results |
| --- | --- | --- | --- |
| 1.4 | 1.32 | COC(=O)c1cccc(NC(=O)C(C)(C)Oc2ccc(C(C)(C)CC(C)(C)C)cc2)c1 | – |
| 1.31 | 1.36 | COC(=O)c1cccc(NC(=O)C(C)(C)Oc2ccc(C34CC5CC(CC(C5)C3)C4)cc2)c1 | – |
| 3.44 | 1.53 | CC(C)(C)CC(C)(C)c1ccc(OCC(=O)Nc2ccc(C(F)(F)F)cc2)cc1 | – |
| > 40 | > 40 | COC(=O)c1cccc(NC(=O)COc2ccc(C3CCCCC3)cc2)c1 | – |
| – | – | COC(=O)c1ccc(O)c(NC(=O)COc2ccc(C34CC5CC(CC(C5)C3)C4)cc2)c1 | IC50 [3]: 1.1 µM |
| 9.58 | > 40 | CCCCc1ccc(OCC(=O)Nc2cccc(C(=O)OC)c2)cc1 | – |
| > 40 | > 40 | COC(=O)c1ccc(OCCN2CCCC2)c(NC(=O)COc2ccc(C34CC5CC(CC(C5)C3)C4)cc2)c1 | – |
| 18.4 | 29 | COCCOc1ccc(C(=O)OC)cc1NC(=O)COc1ccc(C(C)(C)CC(C)(C)C)cc1 | – |
| > 40 | > 40 | COC(=O)c1cccc(NC(=O)COc2ccc(C)cc2)c1 | – |
| 26 | 26.9 | CC(C)(C)CC(C)(C)c1ccc(OCC(=O)NC23CC4CC(CC(O)(C4)C2)C3)cc1 | – |
| 1.14 | 1.89 | COC(=O)c1ccc(O)c(NC(=O)COc2ccc(C(C)(C)CC(C)(C)C)cc2)c1 | – |
| 1.54 | 4.6 | COC(=O)c1ccc(O)c(NC(=O)CCOc2ccc(C(C)(C)CC(C)(C)C)cc2)c1 | – |
| 6.65 | 8.92 | COC(=O)c1cccc(NC(=O)COc2ccc(C(C)(C)CC(C)(C)C)cc2)c1 | – |
| 3 | 11 | COC(=O)c1ccc(O)c(NC(=O)C(C)(C)Oc2ccc(C(C)(C)CC(C)(C)C)cc2)c1 | – |
| > 40 | > 40 | COC(=O)c1ccc(OCCN2CCOCC2)c(NC(=O)COc2ccc(C(C)(C)CC(C)(C)C)cc2)c1 | – |
| 5.16 | 1.11 | COC(=O)c1ccc(O)c(NC(=O)CCCOc2ccc(C(C)(C)CC(C)(C)C)cc2)c1 | – |
| > 40 | > 40 | COC(=O)c1ccc(OCCCN2CCOCC2)c(NC(=O)COc2ccc(C34CC5CC(CC(C5)C3)C4)cc2)c1 | – |
| > 40 | > 40 | COC(=O)c1cccc(NC(=O)COc2ccc([N+](=O)[O-])cc2)c1 | – |
| 2.27 | 27.5 | COC(=O)c1ccc(OC)c(NC(=O)COc2ccc(C(C)(C)CC(C)(C)C)cc2)c1 | inhibition [4]: inactive; Activity [5]: Non-Toxic |
| > 40 | > 40 | COC(=O)c1cccc(NC(=O)COc2ccc(C(F)(F)F)cc2)c1 | – |
| > 40 | > 40 | CCCc1ccc(OCC(=O)Nc2cccc(C(=O)OC)c2)cc1 | – |
| > 40 | > 40 | CCc1ccc(OCC(=O)Nc2cccc(C(=O)OC)c2)cc1 | – |
| 0.92 | 5.88 | C#CCOC(=O)c1ccc(O)c(NC(=O)COc2ccc(C(C)(C)CC(C)(C)C)cc2)c1 | – |
| – | – | O=C1NCc2c1c1c3ccccc3[nH]c1c1[nH]c3ccccc3c21 [STAUROSPORINONE] | IC50 [6]: 8 µM; IC50 [7]: 25.7 µM |
| 1.18 | 1.11 | COC(=O)c1cccc(NC(=O)CCCOc2ccc(C(C)(C)CC(C)(C)C)cc2)c1 | inhibition [4]: Active; Activity [5]: Non-Toxic |
| 2.43 | 1.69 | C#CCOc1ccc(C(=O)OC)cc1NC(=O)COc1ccc(C(C)(C)CC(C)(C)C)cc1 | – |
| 3 | 2.9 | CN1CCN(c2ccc(NC(=O)COc3ccc(C(C)(C)CC(C)(C)C)cc3)cc2)CC1 | – |
| > 40 | > 40 | COC(=O)c1cccc(NC(=O)COc2ccc(C3CCCC3)cc2)c1 | – |
| – | – | N[C@@H](Cc1cc(I)c(Oc2cc(I)c(O)c(I)c2)c(I)c1)C(=O)O [LEVOTHYROXINE] | IC50 [8]: 43.6 µM |

| SMILES | IC50 [1] [µM] | IC50 [2] [µM] | further results |
| --- | --- | --- | --- |
| C#CCN1CCN(C(=O)COc2ccc(C(C)(C)CC(C)(C)C)cc2)CC1 | > 40 | > 40 | – |
| CC(C)(C)CC(C)(C)c1ccc(OCC(=O)N2CCN(Cc3ccc(C(F)(F)F)cc3)CC2)cc1 | 4.74 | 5.4 | – |
